Reference: ChEMBL document CHEMBL4219193, “Synthesis, biological evaluation and molecular docking study of 1-amino-2-aroylnaphthalenes against prostate cancer” (Bioorg Med Chem Lett, 2018)
Activity calls are given as the source filed them.

How the values were obtained:
Format in all cases: cell-based
[1] = molecular target: RAC-alpha serine/threonine-protein kinase (Homo sapiens) (UniProt P31749); assay: Inhibition of AKT1 phosphorylation in human PC3 cells at 14 uM after 12 to 24 hrs by Western blot analysis
Method in brief: (§1)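 Immunoblotting of PC-3 lysates for procaspase 8, procaspase 9 and phosphorylated Akt1, 2 and 3 after treatment at 14 µM, with samples collected at different time points.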

[2] = molecular target: RAC-gamma serine/threonine-protein kinase (Homo sapiens) (UniProt Q9Y243); assay: Inhibition of AKT3 phosphorylation in human PC3 cells at 14 uM after 12 to 24 hrs by Western blot analysis; method in brief: as §1
[3] = molecular target: RAC-beta serine/threonine-protein kinase (Homo sapiens) (UniProt P31751); assay: Inhibition of AKT2 phosphorylation in human PC3 cells at 14 uM after 12 to 24 hrs by Western blot analysis; method in brief: as §1

Measured: inhibition

RAC-beta serine/threonine-protein kinase (Homo sapiens), sequence (P31751 whole entry): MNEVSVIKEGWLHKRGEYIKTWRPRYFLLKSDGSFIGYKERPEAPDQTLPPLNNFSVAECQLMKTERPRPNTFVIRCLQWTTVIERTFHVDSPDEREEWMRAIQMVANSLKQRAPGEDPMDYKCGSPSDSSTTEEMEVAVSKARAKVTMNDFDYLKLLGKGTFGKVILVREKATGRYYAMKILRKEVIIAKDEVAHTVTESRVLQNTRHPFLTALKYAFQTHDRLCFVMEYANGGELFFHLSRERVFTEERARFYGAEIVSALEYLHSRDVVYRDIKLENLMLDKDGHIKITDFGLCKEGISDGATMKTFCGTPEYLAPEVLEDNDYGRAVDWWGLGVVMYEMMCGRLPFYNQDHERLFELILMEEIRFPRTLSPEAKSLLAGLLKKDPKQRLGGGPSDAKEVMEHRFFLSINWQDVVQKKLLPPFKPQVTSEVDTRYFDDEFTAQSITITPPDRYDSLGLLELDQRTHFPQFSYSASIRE
RAC-alpha serine/threonine-protein kinase (Homo sapiens), sequence (P31749 whole entry): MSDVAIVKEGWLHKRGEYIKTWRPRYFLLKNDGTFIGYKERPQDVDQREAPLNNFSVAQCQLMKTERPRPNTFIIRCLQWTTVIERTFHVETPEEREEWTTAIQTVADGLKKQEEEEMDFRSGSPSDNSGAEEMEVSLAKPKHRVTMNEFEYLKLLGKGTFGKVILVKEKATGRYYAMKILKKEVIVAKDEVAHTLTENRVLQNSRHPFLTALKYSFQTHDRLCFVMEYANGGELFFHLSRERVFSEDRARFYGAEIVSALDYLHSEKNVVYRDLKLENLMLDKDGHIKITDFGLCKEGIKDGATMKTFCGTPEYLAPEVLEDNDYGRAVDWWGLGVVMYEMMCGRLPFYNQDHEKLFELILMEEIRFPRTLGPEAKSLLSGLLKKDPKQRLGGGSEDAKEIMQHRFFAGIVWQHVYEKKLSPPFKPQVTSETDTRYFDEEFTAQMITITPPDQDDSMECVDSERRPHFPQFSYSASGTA
RAC-gamma serine/threonine-protein kinase (Homo sapiens), sequence (Q9Y243 whole entry): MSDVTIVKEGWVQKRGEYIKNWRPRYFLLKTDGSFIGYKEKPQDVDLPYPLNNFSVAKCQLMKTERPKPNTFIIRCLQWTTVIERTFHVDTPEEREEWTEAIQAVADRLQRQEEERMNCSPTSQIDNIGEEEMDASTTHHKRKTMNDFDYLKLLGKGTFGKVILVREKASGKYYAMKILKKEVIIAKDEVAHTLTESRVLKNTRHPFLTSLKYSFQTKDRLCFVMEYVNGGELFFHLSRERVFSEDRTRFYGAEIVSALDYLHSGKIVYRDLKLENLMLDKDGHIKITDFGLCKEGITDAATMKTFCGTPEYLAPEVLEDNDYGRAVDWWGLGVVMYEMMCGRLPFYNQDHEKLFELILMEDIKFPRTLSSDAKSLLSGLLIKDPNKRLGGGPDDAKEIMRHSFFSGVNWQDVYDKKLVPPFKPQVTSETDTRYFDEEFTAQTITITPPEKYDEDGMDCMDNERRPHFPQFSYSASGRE

CSc1c(C(=O)c2ccc(Br)cc2)c(N)c2ccccc2c1C#N
active: all assays above
